What was measured:
[1] = target: Tyrosine-protein kinase Srms (Homo sapiens) (UniProt Q9H3Y6); assay: Inhibition of SRMS at 1 uM in presence of 10 uM ATP by Select Screen kinase assay relative to untreated control
Procedure, shortened: (§1)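 Commercial SelectScreen profiling panel of 220 purified kinases. Each kinase was tested at a single inhibitor concentration of 1 μM, and activity was expressed as percent inhibition.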

[2] = target: Insulin receptor-related protein (Homo sapiens) (UniProt P14616); assay: Inhibition of INSRR at 1 uM in presence of 100 uM ATP by Select Screen kinase assay relative to untreated control
Procedure, shortened: (§2)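 Single-concentration profiling at 1 μM against a panel of 220 purified kinases, run as an outsourced SelectScreen kinase profiling service. Activity is expressed as percent inhibition.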

[3] = target: Ephrin type-A receptor 2 (Homo sapiens) (UniProt P29317); assay: Inhibition of EPHA2 at 1 uM in presence of 10 uM ATP by Select Screen kinase assay relative to untreated control
Procedure, shortened: (§3)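 Single-point screen at 1 μM against a panel of 220 purified kinases, run by Invitrogen staff as a SelectScreen profiling service. Read-out is percent inhibition of kinase activity.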

[4] = target: Fibroblast growth factor receptor 1 (Homo sapiens) (UniProt P11362); assay: Inhibition of FGFR1 at 1 uM in presence of 10 uM ATP by Select Screen kinase assay relative to untreated control; procedure, shortened: as §3
[5] = target: Insulin-like growth factor 1 receptor (Homo sapiens) (UniProt P08069); assay: Inhibition of IGF1R at 1 uM in presence of 10 uM ATP by Select Screen kinase assay relative to untreated control; procedure, shortened: as §2
[6] = target: SRSF protein kinase 1 (Homo sapiens) (UniProt Q96SB4); assay: Inhibition of SRPK1 at 1 uM in presence of 100 uM ATP by Select Screen kinase assay relative to untreated control; procedure, shortened: as §1
[7] = target: Serine/threonine-protein kinase B-raf (Homo sapiens) (UniProt P15056); assay: Inhibition of BRAF at 1 uM in presence of 100 uM ATP by Select Screen kinase assay relative to untreated control; procedure, shortened: as §3
[8] = target: Aurora kinase C (Homo sapiens) (UniProt Q9UQB9); assay: Inhibition of AURKC at 1 uM in presence of 10 uM ATP by Select Screen kinase assay relative to untreated control
[9] = target: Tyrosine-protein kinase HCK (Homo sapiens) (UniProt P08631); assay: Inhibition of HCK at 1 uM in presence of 10 uM ATP by Select Screen kinase assay relative to untreated control; procedure, shortened: as §2
Sequence of Tyrosine-protein kinase HCK (Homo sapiens) (P08631 2-526 limits assumed): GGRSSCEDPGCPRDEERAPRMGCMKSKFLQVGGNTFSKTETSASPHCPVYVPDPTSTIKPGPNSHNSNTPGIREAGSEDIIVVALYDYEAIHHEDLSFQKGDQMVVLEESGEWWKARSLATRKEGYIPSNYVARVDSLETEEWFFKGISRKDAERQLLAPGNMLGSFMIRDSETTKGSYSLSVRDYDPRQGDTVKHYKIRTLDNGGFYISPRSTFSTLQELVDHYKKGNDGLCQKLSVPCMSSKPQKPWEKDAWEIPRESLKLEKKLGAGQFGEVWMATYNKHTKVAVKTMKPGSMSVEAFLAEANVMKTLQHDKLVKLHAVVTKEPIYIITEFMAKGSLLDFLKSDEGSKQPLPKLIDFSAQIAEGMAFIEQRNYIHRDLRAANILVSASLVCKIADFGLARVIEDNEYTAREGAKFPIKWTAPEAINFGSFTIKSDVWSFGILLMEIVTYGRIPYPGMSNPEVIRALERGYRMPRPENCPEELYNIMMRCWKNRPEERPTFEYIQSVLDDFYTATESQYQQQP

[10] = target: T1, Rhodopsin kinase GRK7 (Homo sapiens) (UniProt Q8WTQ7); assay: Inhibition of GRK7 at 1 uM in presence of 10 uM ATP by Select Screen kinase assay relative to untreated control; procedure, shortened: as §2
T1 sequence (whole entry): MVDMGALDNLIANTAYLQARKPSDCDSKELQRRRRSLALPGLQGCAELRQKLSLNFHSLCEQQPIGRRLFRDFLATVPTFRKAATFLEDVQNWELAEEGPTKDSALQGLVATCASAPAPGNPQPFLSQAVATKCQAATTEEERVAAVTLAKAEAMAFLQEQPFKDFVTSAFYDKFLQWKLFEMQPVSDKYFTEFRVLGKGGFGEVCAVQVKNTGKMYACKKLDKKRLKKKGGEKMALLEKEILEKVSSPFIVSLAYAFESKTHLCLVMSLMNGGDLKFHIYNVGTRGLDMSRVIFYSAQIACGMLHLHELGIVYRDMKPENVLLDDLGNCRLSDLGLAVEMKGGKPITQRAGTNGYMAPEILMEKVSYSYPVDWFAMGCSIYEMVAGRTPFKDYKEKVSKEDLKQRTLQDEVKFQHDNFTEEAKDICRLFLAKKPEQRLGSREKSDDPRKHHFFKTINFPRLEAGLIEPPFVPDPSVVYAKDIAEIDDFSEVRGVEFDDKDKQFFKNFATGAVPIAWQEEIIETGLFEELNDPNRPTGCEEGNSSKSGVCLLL

[11] = target: Fibroblast growth factor receptor 4 (Homo sapiens) (UniProt P22455); assay: Inhibition of FGFR4 at 1 uM in presence of 10 uM ATP by Select Screen kinase assay relative to untreated control; procedure, shortened: as §2
Sequence of Fibroblast growth factor receptor 4 (Homo sapiens) (P22455 22-802 limits assumed): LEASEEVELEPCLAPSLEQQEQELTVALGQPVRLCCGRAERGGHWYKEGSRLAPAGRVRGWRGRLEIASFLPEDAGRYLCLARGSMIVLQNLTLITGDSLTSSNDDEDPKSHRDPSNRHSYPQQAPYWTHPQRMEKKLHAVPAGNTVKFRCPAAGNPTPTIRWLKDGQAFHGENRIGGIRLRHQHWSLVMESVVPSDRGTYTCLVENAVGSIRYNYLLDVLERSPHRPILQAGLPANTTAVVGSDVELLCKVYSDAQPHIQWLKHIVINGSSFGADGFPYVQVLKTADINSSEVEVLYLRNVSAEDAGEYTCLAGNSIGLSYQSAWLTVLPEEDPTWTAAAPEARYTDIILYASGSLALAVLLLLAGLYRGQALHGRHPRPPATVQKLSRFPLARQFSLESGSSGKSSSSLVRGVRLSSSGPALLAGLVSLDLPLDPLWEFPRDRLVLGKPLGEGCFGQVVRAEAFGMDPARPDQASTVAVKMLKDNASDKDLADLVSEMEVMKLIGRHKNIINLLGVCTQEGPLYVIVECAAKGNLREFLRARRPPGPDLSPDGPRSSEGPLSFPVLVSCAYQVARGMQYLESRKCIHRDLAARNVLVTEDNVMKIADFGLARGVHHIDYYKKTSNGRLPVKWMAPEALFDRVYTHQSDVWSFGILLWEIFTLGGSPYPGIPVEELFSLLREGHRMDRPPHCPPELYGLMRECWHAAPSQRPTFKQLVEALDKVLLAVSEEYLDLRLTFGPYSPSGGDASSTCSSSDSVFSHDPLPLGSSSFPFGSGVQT

[12] = system: Mast/stem cell growth factor receptor Kit (Homo sapiens), P10721 [T670I]; assay: Inhibition of KIT T670I mutant at 1 uM in presence of 10 uM ATP by Select Screen kinase assay relative to untreated control; procedure, shortened: as §2
Sequence of Mast/stem cell growth factor receptor Kit (Homo sapiens), P10721 [T670I] (P10721 whole entry T670I): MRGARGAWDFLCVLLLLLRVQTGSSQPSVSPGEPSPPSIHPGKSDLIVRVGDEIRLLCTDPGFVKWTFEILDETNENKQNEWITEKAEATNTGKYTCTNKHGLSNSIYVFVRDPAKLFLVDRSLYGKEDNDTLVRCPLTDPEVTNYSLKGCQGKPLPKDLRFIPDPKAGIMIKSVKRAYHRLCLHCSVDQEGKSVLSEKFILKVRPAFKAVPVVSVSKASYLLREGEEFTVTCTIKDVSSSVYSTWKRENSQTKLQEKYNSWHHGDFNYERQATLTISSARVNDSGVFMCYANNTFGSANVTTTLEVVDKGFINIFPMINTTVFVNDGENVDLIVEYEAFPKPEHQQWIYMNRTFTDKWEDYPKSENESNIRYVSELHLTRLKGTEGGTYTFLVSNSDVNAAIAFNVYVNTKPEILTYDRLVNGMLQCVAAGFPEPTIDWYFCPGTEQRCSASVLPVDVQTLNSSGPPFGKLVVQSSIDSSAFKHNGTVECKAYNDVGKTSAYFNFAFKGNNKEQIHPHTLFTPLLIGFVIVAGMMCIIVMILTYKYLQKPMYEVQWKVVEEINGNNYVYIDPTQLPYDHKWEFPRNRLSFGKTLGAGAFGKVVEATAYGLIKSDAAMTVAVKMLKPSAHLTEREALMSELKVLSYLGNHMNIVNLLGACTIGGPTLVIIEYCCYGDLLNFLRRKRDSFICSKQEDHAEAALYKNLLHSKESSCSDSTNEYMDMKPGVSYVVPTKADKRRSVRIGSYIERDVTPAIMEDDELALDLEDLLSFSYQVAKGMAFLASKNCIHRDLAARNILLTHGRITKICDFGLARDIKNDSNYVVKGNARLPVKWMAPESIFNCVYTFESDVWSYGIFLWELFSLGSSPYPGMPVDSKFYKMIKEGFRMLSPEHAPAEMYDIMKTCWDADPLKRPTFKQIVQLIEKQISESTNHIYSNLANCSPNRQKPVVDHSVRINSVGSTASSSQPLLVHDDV

[13] = target: Serine/threonine-protein kinase Nek4 (Homo sapiens) (UniProt P51957); assay: Inhibition of NEK4 at 1 uM in presence of 100 uM ATP by Select Screen kinase assay relative to untreated control; procedure, shortened: as §2
[14] = target: Casein kinase I isoform gamma-2 (Homo sapiens) (UniProt P78368); assay: Inhibition of CSNK1G2 at 1 uM in presence of 10 uM ATP by Select Screen kinase assay relative to untreated control; procedure, shortened: as §3
Sequence of Casein kinase I isoform gamma-2 (Homo sapiens) (P78368 whole entry, looked up, canonical isoform): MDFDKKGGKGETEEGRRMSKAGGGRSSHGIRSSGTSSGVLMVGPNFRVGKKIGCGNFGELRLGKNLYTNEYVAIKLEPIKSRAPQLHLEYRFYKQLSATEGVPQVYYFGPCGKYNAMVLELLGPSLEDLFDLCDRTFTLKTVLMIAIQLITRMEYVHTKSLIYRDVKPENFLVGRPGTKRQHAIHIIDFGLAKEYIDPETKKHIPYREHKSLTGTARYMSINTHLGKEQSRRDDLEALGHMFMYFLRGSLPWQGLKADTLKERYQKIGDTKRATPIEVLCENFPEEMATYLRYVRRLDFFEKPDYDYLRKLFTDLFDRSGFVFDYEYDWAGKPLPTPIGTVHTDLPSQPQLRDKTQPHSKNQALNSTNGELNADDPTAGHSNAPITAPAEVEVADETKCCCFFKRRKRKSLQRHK

[15] = target: Proto-oncogene tyrosine-protein kinase Src (Homo sapiens) (UniProt P12931); assay: Inhibition of SRC at 1 uM in presence of 10 uM ATP by Select Screen kinase assay relative to untreated control; procedure, shortened: as §1
[16] = target: Proto-oncogene tyrosine-protein kinase ROS (Homo sapiens) (UniProt P08922); assay: Inhibition of ROS1 at 1 uM in presence of 10 uM ATP by Select Screen kinase assay relative to untreated control; procedure, shortened: as §1
Sequence of Proto-oncogene tyrosine-protein kinase ROS (Homo sapiens) (P08922 whole entry): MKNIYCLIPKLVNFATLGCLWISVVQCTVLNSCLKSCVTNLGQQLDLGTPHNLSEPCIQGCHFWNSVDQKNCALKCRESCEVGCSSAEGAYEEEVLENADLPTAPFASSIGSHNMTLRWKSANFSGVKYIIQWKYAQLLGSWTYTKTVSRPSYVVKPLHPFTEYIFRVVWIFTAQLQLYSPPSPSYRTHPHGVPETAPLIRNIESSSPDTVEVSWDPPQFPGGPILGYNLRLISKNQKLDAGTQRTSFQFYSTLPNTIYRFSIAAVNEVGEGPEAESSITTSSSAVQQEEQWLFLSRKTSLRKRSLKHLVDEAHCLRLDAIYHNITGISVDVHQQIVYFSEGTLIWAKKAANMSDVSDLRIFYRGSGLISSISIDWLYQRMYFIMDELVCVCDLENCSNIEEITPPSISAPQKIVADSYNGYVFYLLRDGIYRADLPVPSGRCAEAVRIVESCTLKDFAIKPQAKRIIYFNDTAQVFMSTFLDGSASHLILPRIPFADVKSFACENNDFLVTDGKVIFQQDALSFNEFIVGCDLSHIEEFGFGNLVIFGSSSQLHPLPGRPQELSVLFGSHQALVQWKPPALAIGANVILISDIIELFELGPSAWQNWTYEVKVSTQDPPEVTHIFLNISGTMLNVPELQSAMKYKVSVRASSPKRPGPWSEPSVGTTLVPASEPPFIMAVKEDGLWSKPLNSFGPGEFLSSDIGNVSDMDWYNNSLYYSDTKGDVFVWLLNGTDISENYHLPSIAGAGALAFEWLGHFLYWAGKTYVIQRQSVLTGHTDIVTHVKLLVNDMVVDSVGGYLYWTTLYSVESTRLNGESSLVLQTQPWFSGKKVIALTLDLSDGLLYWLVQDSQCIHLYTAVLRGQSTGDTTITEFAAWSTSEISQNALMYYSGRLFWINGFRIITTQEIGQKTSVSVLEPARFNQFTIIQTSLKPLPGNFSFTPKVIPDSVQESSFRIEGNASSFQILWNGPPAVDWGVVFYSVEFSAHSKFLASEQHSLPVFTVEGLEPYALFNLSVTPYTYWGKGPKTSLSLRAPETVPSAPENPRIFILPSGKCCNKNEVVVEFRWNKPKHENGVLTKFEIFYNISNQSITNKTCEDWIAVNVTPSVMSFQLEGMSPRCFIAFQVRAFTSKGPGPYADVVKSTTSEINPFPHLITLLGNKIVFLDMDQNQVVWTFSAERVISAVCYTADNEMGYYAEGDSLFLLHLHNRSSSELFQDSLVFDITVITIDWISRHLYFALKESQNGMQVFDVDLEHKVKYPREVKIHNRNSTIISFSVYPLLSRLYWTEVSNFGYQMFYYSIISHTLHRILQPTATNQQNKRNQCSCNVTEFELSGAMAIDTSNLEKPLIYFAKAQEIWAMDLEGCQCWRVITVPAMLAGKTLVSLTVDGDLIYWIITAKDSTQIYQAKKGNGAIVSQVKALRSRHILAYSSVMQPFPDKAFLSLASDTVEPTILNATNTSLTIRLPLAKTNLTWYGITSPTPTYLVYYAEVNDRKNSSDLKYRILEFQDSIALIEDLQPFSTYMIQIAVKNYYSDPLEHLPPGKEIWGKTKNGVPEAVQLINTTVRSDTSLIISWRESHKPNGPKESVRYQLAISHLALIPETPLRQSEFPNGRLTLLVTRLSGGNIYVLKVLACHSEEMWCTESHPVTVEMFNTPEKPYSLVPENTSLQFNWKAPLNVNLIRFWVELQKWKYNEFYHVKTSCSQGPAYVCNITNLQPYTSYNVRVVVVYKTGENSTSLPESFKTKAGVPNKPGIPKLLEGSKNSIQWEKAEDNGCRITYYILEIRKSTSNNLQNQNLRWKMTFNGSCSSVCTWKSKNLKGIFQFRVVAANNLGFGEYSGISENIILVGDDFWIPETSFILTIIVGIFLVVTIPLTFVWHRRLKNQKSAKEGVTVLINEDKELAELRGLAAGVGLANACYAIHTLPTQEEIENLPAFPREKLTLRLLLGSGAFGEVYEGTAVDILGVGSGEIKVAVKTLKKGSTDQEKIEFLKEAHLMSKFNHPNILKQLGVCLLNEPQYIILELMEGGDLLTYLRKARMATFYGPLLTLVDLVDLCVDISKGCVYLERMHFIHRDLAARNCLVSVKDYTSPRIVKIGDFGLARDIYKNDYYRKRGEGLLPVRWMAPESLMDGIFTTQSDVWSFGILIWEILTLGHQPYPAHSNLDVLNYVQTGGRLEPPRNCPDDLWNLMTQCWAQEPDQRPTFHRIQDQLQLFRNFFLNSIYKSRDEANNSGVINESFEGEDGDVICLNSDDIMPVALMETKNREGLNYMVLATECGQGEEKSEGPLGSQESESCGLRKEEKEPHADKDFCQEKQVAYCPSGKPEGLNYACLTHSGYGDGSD

[17] = target: T2, Tyrosine-protein kinase ZAP-70 (Homo sapiens) (UniProt P43403); assay: Inhibition of ZAP70 at 1 uM in presence of 10 uM ATP by Select Screen kinase assay relative to untreated control; procedure, shortened: as §1
T2 sequence (whole entry): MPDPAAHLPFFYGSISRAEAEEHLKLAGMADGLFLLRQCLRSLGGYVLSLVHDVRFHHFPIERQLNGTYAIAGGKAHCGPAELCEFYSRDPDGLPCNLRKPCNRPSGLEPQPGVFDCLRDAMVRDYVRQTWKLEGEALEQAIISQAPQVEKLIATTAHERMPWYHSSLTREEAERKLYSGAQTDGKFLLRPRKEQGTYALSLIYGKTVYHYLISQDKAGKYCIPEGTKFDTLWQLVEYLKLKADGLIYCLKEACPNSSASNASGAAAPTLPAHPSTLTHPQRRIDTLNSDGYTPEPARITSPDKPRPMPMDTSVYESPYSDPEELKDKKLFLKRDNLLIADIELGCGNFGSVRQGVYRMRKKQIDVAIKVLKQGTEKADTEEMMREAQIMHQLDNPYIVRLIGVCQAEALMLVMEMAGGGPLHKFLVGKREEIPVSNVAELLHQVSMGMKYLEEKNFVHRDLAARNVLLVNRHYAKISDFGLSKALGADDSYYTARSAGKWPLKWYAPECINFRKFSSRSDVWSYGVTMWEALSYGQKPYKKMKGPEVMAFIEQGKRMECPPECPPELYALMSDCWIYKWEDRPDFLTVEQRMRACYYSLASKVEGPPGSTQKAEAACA

[18] = target: Mitogen-activated protein kinase kinase kinase 9 (Homo sapiens) (UniProt P80192); assay: Inhibition of MAP3K9 at 1 uM in presence of 100 uM ATP by Select Screen kinase assay relative to untreated control; procedure, shortened: as §2

SMILES	inhibition [1] [%]	inhibition [2] [%]	inhibition [3] [%]	inhibition [4] [%]	inhibition [5] [%]	inhibition [6] [%]	inhibition [7] [%]	inhibition [8] [%]	inhibition [9] [%]	inhibition [10] [%]	inhibition [11] [%]	inhibition [12] [%]	inhibition [13] [%]	inhibition [14] [%]	inhibition [15] [%]	inhibition [16] [%]	inhibition [17] [%]	inhibition [18] [%]
COc1ccccc1N1CCN(c2ncnc3[nH]nc(Br)c23)CC1	7	8	24	14	10	12	17	16	15	34	15	11	10	12	10	21	4	22
Cc1n[nH]c2ccc(-c3cncc(OC[C@@H](N)Cc4c[nH]c5ccccc45)c3)cc12	-1	1	8	14	5	27	72	17	8	102	-2	0	41	81	11	17	11	15
O=C(NCCCNc1nc(Nc2cccc(NC(=O)N3CCCC3)c2)ncc1I)c1cccs1	10	12	22	46	10	12	38	96	9	17	29	29	24	15	27	5	24	98

From ChEMBL document CHEMBL1250448, “Inhibitor hijacking of Akt activation” (Nat Chem Biol, 2009)
